Consider six compounds from article PMC6663923 (Acta Pharmaceutica Sinica. B, 2019).

Where two headings read alike, the source gives them in different places. A value given as a limit tells only on which side of the number the result lay.

The target in test [1] is T1, recombinant LSD1 (Homo sapiens, UniProt O60341). The test can be described thus: LSD1 enzymatic assay. It is filed as biochemical.
For another test, the system named is glioma stem cells (GSCs). To be noted: cited from earlier work.
In test [2] the target is T1, recombinant LSD1. The experiment in a line: Reversibility analysis. It is filed as biochemical. To be noted: 80-fold dilution. In outline:
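Recombinant LSD1 (2.5 μg) was preincubated for 1 h with the test compound (312.5 μmol/L), a reference inhibitor (600 μmol/L) or DMSO. Aliquots were then diluted 80-fold into HRP-coupled assay solution containing substrate and coupling reagents, and residual demethylase activity was measured.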

As usually defined, the IC50 is the concentration at which inhibition is half-maximal. On to `C#CCSc1nc(Sc2nnnn2-c2ccccc2)c2nnn(Cc3ccc(C(C)C)cc3)c2n1` [Compound 15x], for which, on recombinant LSD1 [1] (read-out: LSD1 IC50, recombinant LSD1), the half-maximal inhibitory concentration (IC50) was 55 nM. As to `C#CCSc1nc(Sc2nnnn2-c2ccccc2)c2nnn(Cc3ccc(OC)cc3)c2n1` [Compound 15y], the IC50 at recombinant LSD1 [1] (LSD1 IC50, recombinant LSD1) was 140 nM. Turning to `NC1CC1c1cccc(OCC[C@H](NC(=O)c2ccccc2)C(=O)NCc2ccccc2)c1` (stereo partly drawn) [NCL-1], the “cell viability of GSCs (in words)” value in the test with glioma stem cells (GSCs) is recorded as “significantly reduced the cell viability”.

Regarding `O=C(O)c1ccc(CN2CCC(CN[C@@H]3C[C@H]3c3ccccc3)CC2)cc1` [GSK2879552], the “reversibility of LSD1 inhibition (in words)” value at recombinant LSD1 [2] is on record as “failed to recover the activity of LSD1”. On to `OCCNc1cc(Sc2nnnn2-c2ccccc2)nc(SCc2ccccc2)n1` [Compound 22b, 2-((2-(Benzylthio)-6-((1-phenyl-1H-tetrazol-5-yl)thio)pyrimidin-4-yl)amino)ethan-1-ol], for which the IC50 at recombinant LSD1 [1] (LSD1 IC50, recombinant LSD1) is > 10000 nM. Regarding `CCCSc1nc(Sc2nc3ccccc3s2)c2nnn(CCOCCO)c2n1` [Compound 8l], the “LSD1 inhibitory effect (in words)” value at recombinant LSD1 [1] (recombinant LSD1) was “moderate inhibitory effect”.
